In ChEMBL document CHEMBL1132304, “Characterization of "mini-nucleotides" as P2X receptor agonists in rat cardiomyocyte cultures. An integrated synthetic, biochemical, and theoretical study” (1999):
Active and inactive are the calls of the source. The rule behind the calls is not given here.

How the values were obtained:
Rattus norvegicus [1] = species: Rattus norvegicus; assay: In vitro effect on intracellular ca++ elevation was determined in comparison to the ATP at 10 uM on rat cardiomyocytes; Not active; format: functional
Procedure, shortened: (§1)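 Cultured neonatal rat cardiomyocytes (3-5 days in vitro) on coverglasses were loaded with indo-1, and [Ca²⁺]i was estimated by the 405/495 nm emission ratio method under UV epifluorescence. Ligand was added at 100 µM, with ATP 10 µM as reference. The read-out was [Ca²⁺]i elevation in nM above the 100 nM basal level, from 2-3 experiments.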

Rattus norvegicus [2] = species: Rattus norvegicus; assay: Compound was evaluated 1 min after drug application on rat cardiomyocytes; format: functional; parameters: concentration or dose not given beside the values
Procedure, shortened: (§2)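 Neonatal rat cardiomyocyte cultures (3-5 days in vitro, spontaneously contracting monolayers on collagen/gelatin-coated coverglasses) exposed to ligand at 100 µM. Contraction rate was recorded by video motion detector under phase-contrast microscopy at 37 °C in 95% air/5% CO₂, 1 min after drug application. The read-out was % reduction of heart rate from representative experiments.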

Rattus norvegicus [3] = species: Rattus norvegicus; assay: Inhibition of Ca++ elevation was determined in PPADS treated cardiac cells in rat; Complete inhibition; format: functional, cell-based
Rattus norvegicus [4] = species: Rattus norvegicus; assay: In vitro effect on intracellular ca++ elevation in comparison to the ATP at 10 uM on rat cardiomyocytes.; format: functional; procedure, shortened: as §1
Rattus norvegicus [5] = species: Rattus norvegicus; assay: Inhibition of Ca++ elevation was determined in CPX treated cardiac cells in rat; No inhibition; format: functional, cell-based
Rattus norvegicus [6] = species: Rattus norvegicus; assay: In vitro effect on intracellular ca++ elevation was determined in comparison to the ATP at 10 uM on rat cardiomyocytes; Ca++ elevation; Not avtive; format: functional; procedure, shortened: as §1
Rattus norvegicus [7] = species: Rattus norvegicus; assay: Inhibition of Ca++ elevation was determined in CPX treated cardiac cells in rat; Complete inhibition; Complete inhibition; format: functional, cell-based
Rattus norvegicus [8] = species: Rattus norvegicus; assay: In vitro effect on intracellular ca++ elevation was determined in comparison to the ATP at 10 uM on rat cardiomyocytes; Ca++ elevation; format: functional; procedure, shortened: as §1
Rattus norvegicus [9] = species: Rattus norvegicus; assay: Inhibition of Ca++ elevation was determined in PPADS treated cardiac cells in rat; format: functional
Procedure, shortened: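 Neonatal rat cardiomyocyte cultures. Cells were incubated 5 min with 100 µM PPADS (P2-R antagonist) before the agonist was added at 100 µM (ATP at 10 µM). Intracellular Ca²⁺ was measured by the indo-1 405/495 nm emission ratio (Grynkiewicz ratio method). Scored as complete inhibition (+), no inhibition (−), or partial.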

Rattus norvegicus [10] = species: Rattus norvegicus; assay: Compound was evaluated 1 min after drug application on rat cardiomyocytes; Not active; format: functional; procedure, shortened: as §2
Rattus norvegicus [11] = species: Rattus norvegicus; assay: In vitro effect on intracellular ca++ elevation was determined in comparison to the ATP at 10 uM on rat cardiomyocytes; Ca++ elevation; Not active; format: functional; procedure, shortened: as §1
Rattus norvegicus [12] = species: Rattus norvegicus; assay: Inhibition of Ca++ elevation was determined in CPX treated cardiac cells in rat; Complete inhibition; format: functional, cell-based
Rattus norvegicus [13] = species: Rattus norvegicus; assay: Inhibition of Ca++ elevation was determined in PPADS treated cardiac cells in rat; No inhibition; format: functional, cell-based

| SMILES | Reduction of heart rate (Rattus norvegicus [2]) | inhibition (Rattus norvegicus [3]) | Ca2+ elevation (Rattus norvegicus [8]) | further results |
| --- | --- | --- | --- | --- |
| CCOc1nc2c(c(=O)n(C)c(=O)n2C)n1CCOP(=O)(O)O |  |  |  | Ca2+ elevation (Rattus norvegicus [1]): inactive |
| Cn1c(=O)c2c(ncn2CCOP(=O)(O)OP(=O)(O)OP(=O)(O)O)n(C)c1=O | 64% | Total inhibition |  | Ca2+ elevation (Rattus norvegicus [4]): 87 nM; inhibition (Rattus norvegicus [5]): inactive |
| Cn1c(=O)c2c(ncn2CCCOP(=O)(O)O)n(C)c1=O |  |  |  | Ca2+ elevation (Rattus norvegicus [6]): inactive |
| Cn1cnc2c1c(=O)n(CCOP(=O)(O)O)c(=O)n2C.N.N | 10% | Total inhibition | 61 nM | inhibition (Rattus norvegicus [7]): Total inhibition |
| Cn1c(=O)c2c(nc(Cl)n2CCOP(=O)(O)O)n(C)c1=O | 95% |  | 49 nM | inhibition (Rattus norvegicus [5]): inactive |
| Nc1ncnc2c1ncn2[C@@H]1O[C@H](COP(=O)(O)OP(=O)(O)OP(=O)(O)O)[C@@H](O)[C@H]1O [ADENOSINE TRIPHOSPHATE] |  |  |  | inhibition (Rattus norvegicus [5]): inactive; Inhibition (Rattus norvegicus [9]): 60% |
| Cn1c(=O)c2c(nc(Cl)n2CCOP(=O)(O)OP(=O)(O)OP(=O)(O)O)n(C)c1=O | 28% | Total inhibition | 29 nM | inhibition (Rattus norvegicus [5]): inactive |
| Cn1c(=O)c2c(nc(Br)n2CCOP(=O)(O)OP(=O)(O)OP(=O)(O)O)n(C)c1=O | 32% |  | 37 nM |  |
| Cn1cnc2c1c(=O)n(CCCOP(=O)(O)O)c(=O)n2C |  |  |  | Ca2+ elevation (Rattus norvegicus [6]): inactive |
| Cn1c(Br)nc2c1c(=O)n(CCOP(=O)(O)O)c(=O)n2C |  | Total inhibition | 80 nM | inhibition (Rattus norvegicus [5]): inactive; NA (Rattus norvegicus [10]): inactive |
| CCOc1nc2c(c(=O)n(C)c(=O)n2C)n1CCOP(=O)(O)OP(=O)(O)OP(=O)(O)O |  |  |  | Ca2+ elevation (Rattus norvegicus [6]): inactive |
| Cn1c(=O)c2c(ncn2CCCOP(=O)(O)OP(=O)(O)OP(=O)(O)O)n(C)c1=O |  |  |  | Ca2+ elevation (Rattus norvegicus [11]): inactive |
| Cn1c(=O)c2c(nc(Sc3ccccc3)n2CCOP(=O)(O)OP(=O)(O)OP(=O)(O)O)n(C)c1=O |  |  |  | Ca2+ elevation (Rattus norvegicus [1]): inactive |
| Cn1c(Br)nc2c1c(=O)n(CCOP(=O)(O)OP(=O)(O)OP(=O)(O)O)c(=O)n2C | 50% | Total inhibition | 94 nM |  |
| Cn1c(=O)c2c(nc(Sc3ccccc3)n2CCOP(=O)(O)O)n(C)c1=O |  |  |  | Ca2+ elevation (Rattus norvegicus [1]): inactive |
| Cn1cnc2c1c(=O)n(CCCOP(=O)(O)OP(=O)(O)OP(=O)(O)O)c(=O)n2C.N.N.N.N |  |  | 60 nM |  |
| Cn1c(=O)c2c(ncn2CCOP(=O)(O)O)n(C)c1=O | 16% | Total inhibition | 80 nM | inhibition (Rattus norvegicus [12]): Total inhibition |
| Cn1cnc2c1c(=O)n(CCOP(=O)(O)OP(=O)(O)OP(=O)(O)O)c(=O)n2C.N.N.N.N | 3% |  | 54 nM | inhibition (Rattus norvegicus [13]): inactive; inhibition (Rattus norvegicus [12]): Total inhibition |
| Cn1c(Sc2ccccc2)nc2c1c(=O)n(CCOP(=O)(O)O)c(=O)n2C |  |  |  | Ca2+ elevation (Rattus norvegicus [1]): inactive |
| Cn1c(=O)c2c(nc(Br)n2CCOP(=O)(O)O)n(C)c1=O | 17% |  | 54 nM |  |
